The source of these data is ChEMBL document CHEMBL1949668, “Synthesis of new α aminophosphonate system bearing Indazole moiety and their biological activity” (2012).

The subject of one test is Pseudomonas aeruginosa. In words: Antibacterial activity Pseudomonas aeruginosa at 40 ug/disc after 24 hrs by agar disc diffusion method. The conditions noted are these: read-out: IZ. The test is classed as functional. In outline: (§1)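 Agar disc diffusion. Strains were grown in Mueller Hinton broth for 18–24 h at 37 °C. The bacterial suspension was spread on Mueller Hinton agar, and dried loaded discs were placed on it once the plates were dry. Gentamycin and […] reference discs carried 40 mcg/disc from 1 mg/ml solutions. Plates were incubated 24 h at 37 °C, and clear inhibition zones were measured in mm.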
In the case of `NC[C@H]1O[C@H](O[C@H]2[C@H](O)[C@@H](O[C@H]3O[C@H](CO)[C@@H](O)[C@H](N)[C@H]3O)[C@H](N)C[C@@H]2N)[C@H](O)[C@@H](O)[C@@H]1O` [KANAMYCIN], the zone of inhibition at 40 µg/disc amounted to 21 mm.
Same read-out and setting: the figure for `CCOP(=O)(OCC)C(NNC(=O)c1nn(C)c2ccccc12)c1ccc(C(F)(F)F)cc1` (stereo not drawn) is 6 mm.
Still for that read-out and setting: then `CCOP(=O)(OCC)C(NNC(=O)c1nn(C)c2ccccc12)c1cccc(F)c1` (stereo not drawn), with 7 mm; and `CCOP(=O)(OCC)C(NNC(=O)c1nn(C)c2ccccc12)c1ccccc1Br` (stereo not drawn), with 4 mm.
On to `CCOP(=O)(OCC)C(NNC(=O)c1nn(C)c2ccccc12)c1ccccc1` (stereo not drawn), for which the zone of inhibition at 40 µg/disc was 1 mm.

A further test relates to Salmonella typhimurium. As to the kind of experiment: Antibacterial activity Salmonella Typhimurium at 40 ug/disc after 24 hrs by agar disc diffusion method. The test is classed as functional. The conditions noted are these: Salmonella enterica subsp. enterica serovar Typhimurium. In short, it runs like this:
as §1
As for GENTAMICIN, the inhibition zone (IZ) turned out to be 11 mm.

Still in this test, the particulars now being: Salmonella enterica, read-out: IZ.
With `NC[C@H]1O[C@H](O[C@H]2[C@H](O)[C@@H](O[C@H]3O[C@H](CO)[C@@H](O)[C@H](N)[C@H]3O)[C@H](N)C[C@@H]2N)[C@H](O)[C@@H](O)[C@@H]1O` [KANAMYCIN], the zone of inhibition at 40 µg/disc amounted to 14 mm.
The same measure, in the same setting: then `CCOP(=O)(OCC)C(NNC(=O)c1nn(C)c2ccccc12)c1ccc(C(F)(F)F)cc1` (stereo not drawn), with 5 mm; and `CCOP(=O)(OCC)C(NNC(=O)c1nn(C)c2ccccc12)c1cccc(F)c1` (stereo not drawn), with 4 mm; and `CCOP(=O)(OCC)C(NNC(=O)c1nn(C)c2ccccc12)c1ccccc1Br` (stereo not drawn), with 3 mm.
The same measure, in the same setting: then `CCOP(=O)(OCC)C(NNC(=O)c1nn(C)c2ccccc12)c1ccccc1` (stereo not drawn), with 2 mm.

The subject of the next test is Bacillus subtilis. In words: Antibacterial activity Bacillus subtilis at 40 ug/disc after 24 hrs by agar disc diffusion method. The test is classed as functional.
Details: not given
In short, it runs like this: as §1
On the technique in general: Agar diffusion results depend on both activity and mobility in agar.
For GENTAMICIN, the inhibition zone (IZ) was 15 mm.

The test is the same for the next values; noted with them: read-out: IZ.
In the case of `NC[C@H]1O[C@H](O[C@H]2[C@H](O)[C@@H](O[C@H]3O[C@H](CO)[C@@H](O)[C@H](N)[C@H]3O)[C@H](N)C[C@@H]2N)[C@H](O)[C@@H](O)[C@@H]1O` [KANAMYCIN], the zone of inhibition at 40 µg/disc was 15 mm.
`CCOP(=O)(OCC)C(NNC(=O)c1nn(C)c2ccccc12)c1ccc(C(F)(F)F)cc1` (stereo not drawn): the zone of inhibition at 40 µg/disc stood at 4 mm.
Same read-out and setting: then `CCOP(=O)(OCC)C(NNC(=O)c1nn(C)c2ccccc12)c1cccc(F)c1` (stereo not drawn), with 4 mm; and `CCOP(=O)(OCC)C(NNC(=O)c1nn(C)c2ccccc12)c1ccccc1Br` (stereo not drawn), with 7 mm.
On the same count and under the same terms, the figure for `CCOP(=O)(OCC)C(NNC(=O)c1nn(C)c2ccccc12)c1ccccc1` (stereo not drawn) is 5 mm.

The next test relates to Klebsiella pneumoniae. In words: Antibacterial activity Klebsiella pneumoniae at 40 ug/disc after 24 hrs by agar disc diffusion method. Format: functional.
Details: not given
In outline: as §1
GENTAMICIN returned an inhibition zone (IZ) of 13 mm.

Still in this test, the particulars now being: read-out: IZ.
Take `NC[C@H]1O[C@H](O[C@H]2[C@H](O)[C@@H](O[C@H]3O[C@H](CO)[C@@H](O)[C@H](N)[C@H]3O)[C@H](N)C[C@@H]2N)[C@H](O)[C@@H](O)[C@@H]1O` [KANAMYCIN]: the zone of inhibition at 40 µg/disc amounted to 18 mm.
In the case of `CCOP(=O)(OCC)C(NNC(=O)c1nn(C)c2ccccc12)c1ccc(C(F)(F)F)cc1` (stereo not drawn), the zone of inhibition at 40 µg/disc came to 7 mm.
Still for that read-out and setting: the figure for `CCOP(=O)(OCC)C(NNC(=O)c1nn(C)c2ccccc12)c1cccc(F)c1` (stereo not drawn) is 8 mm; for `CCOP(=O)(OCC)C(NNC(=O)c1nn(C)c2ccccc12)c1ccccc1Br` (stereo not drawn) it is 2 mm; for `CCOP(=O)(OCC)C(NNC(=O)c1nn(C)c2ccccc12)c1ccccc1` (stereo not drawn) it is 3 mm.

The next test has as its system Staphylococcus aureus. As to the kind of experiment: Antibacterial activity Staphylococcus aureus at 40 ug/disc after 24 hrs by agar disc diffusion method. The test is classed as functional. The conditions noted are these: read-out: IZ. In short, it runs like this:
as §1
`NC[C@H]1O[C@H](O[C@H]2[C@H](O)[C@@H](O[C@H]3O[C@H](CO)[C@@H](O)[C@H](N)[C@H]3O)[C@H](N)C[C@@H]2N)[C@H](O)[C@@H](O)[C@@H]1O` [KANAMYCIN]: the zone of inhibition at 40 µg/disc was determined as 9 mm.
Same read-out and setting: the figure for `CCOP(=O)(OCC)C(NNC(=O)c1nn(C)c2ccccc12)c1ccc(C(F)(F)F)cc1` (stereo not drawn) is 5 mm; for `CCOP(=O)(OCC)C(NNC(=O)c1nn(C)c2ccccc12)c1cccc(F)c1` (stereo not drawn) it is 3 mm.
Consider `CCOP(=O)(OCC)C(NNC(=O)c1nn(C)c2ccccc12)c1ccccc1Br` (stereo not drawn), for which the zone of inhibition at 40 µg/disc was found to be 1 mm.
The same measure, in the same setting: the figure for `CCOP(=O)(OCC)C(NNC(=O)c1nn(C)c2ccccc12)c1ccccc1` (stereo not drawn) is 2 mm.

Another test deals with Escherichia coli. As to the kind of experiment: Antibacterial activity Escherichia coli at 40 ug/disc after 24 hrs by agar disc diffusion method. The note with it: read-out: IZ. Format: functional. In outline:
as §1
Take `NC[C@H]1O[C@H](O[C@H]2[C@H](O)[C@@H](O[C@H]3O[C@H](CO)[C@@H](O)[C@H](N)[C@H]3O)[C@H](N)C[C@@H]2N)[C@H](O)[C@@H](O)[C@@H]1O` [KANAMYCIN]: the zone of inhibition at 40 µg/disc was determined as 13 mm.
Same read-out and setting: the figure for `CCOP(=O)(OCC)C(NNC(=O)c1nn(C)c2ccccc12)c1ccc(C(F)(F)F)cc1` (stereo not drawn) is 3 mm.
Take `CCOP(=O)(OCC)C(NNC(=O)c1nn(C)c2ccccc12)c1cccc(F)c1` (stereo not drawn): the zone of inhibition at 40 µg/disc is 5 mm.
As for `CCOP(=O)(OCC)C(NNC(=O)c1nn(C)c2ccccc12)c1ccccc1Br` (stereo not drawn), the zone of inhibition at 40 µg/disc amounted to 1 mm.
As to `CCOP(=O)(OCC)C(NNC(=O)c1nn(C)c2ccccc12)c1ccccc1` (stereo not drawn), the zone of inhibition at 40 µg/disc amounted to 0 mm.
